Experimental data published in ChEMBL document CHEMBL1151249, “Cytotoxic and antimicrobial constituents of the bark of Diospyros maritima collected in two geographical locations in Indonesia” (J Nat Prod, 2004).
In brackets after ≈: the same amount, converted by molar mass.

Assays:
[1] = test system: Mycolicibacterium smegmatis; assay: Antimicrobial activity against Mycobacterium smegmatis after 18 hrs by zone-of-inhibition assay; assay type: functional, organism-based
[2] = test system: Aspergillus niger; assay: Antifungal activity against Aspergillus niger assessed as 99.9 % growth inhibition after 18 hrs by zone-of-inhibition assay; assay type: functional
[3] = test system: Candida albicans; assay: Antimicrobial activity against Candida albicans assessed as 99.9 % growth inhibition after 18 hrs by zone-of-inhibition assay; assay type: functional
[4] = test system: Aspergillus niger; assay: Antifungal activity against Aspergillus niger after 18 hrs by zone-of-inhibition assay; assay type: functional, organism-based
[5] = test system: Micrococcus luteus; assay: Antimicrobial activity against Micrococcus luteus assessed as 99.9 % growth inhibition after 18 hrs by zone-of-inhibition assay; assay type: functional
[6] = test system: LNCaP; assay: Cytotoxicity against human LNCAP cells; assay type: functional; conditions: read-out: ED50 (the source's name)
[7] = test system: Staphylococcus aureus; assay: Antimicrobial activity against Staphylococcus aureus after 18 hrs by zone-of-inhibition assay; assay type: functional, organism-based
[8] = test system: Staphylococcus aureus; assay: Antimicrobial activity against Staphylococcus aureus assessed as 99.9 % growth inhibition after 18 hrs by zone-of-inhibition assay; assay type: functional
[9] = test system: Mycobacterium avium; assay: Antimicrobial activity against Mycobacterium avium after 18 hrs by zone-of-inhibition assay; assay type: functional, organism-based
[10] = test system: Micrococcus luteus; assay: Antimicrobial activity against Micrococcus luteus after 18 hrs by zone-of-inhibition assay; assay type: functional, organism-based
[11] = test system: Saccharomyces cerevisiae; assay: Antifungal activity against Saccharomyces cerevisiae assessed as 99.9 % growth inhibition after 18 hrs by zone-of-inhibition assay; assay type: functional
[12] = test system: Saccharomyces cerevisiae; assay: Antifungal activity against Saccharomyces cerevisiae after 18 hrs by zone-of-inhibition assay; assay type: functional, organism-based
[13] = test system: KB; assay: Cytotoxicity against human KB cells; assay type: functional, cell-based
[14] = test system: Mycolicibacterium smegmatis; assay: Antimicrobial activity against Mycobacterium smegmatis assessed as 99.9 % growth inhibition after 18 hrs by zone-of-inhibition assay; assay type: functional
[15] = test system: Lu1; assay: Cytotoxicity against human Lu1 cells; assay type: functional; conditions: read-out: ED50 (the source's name)
[16] = Cytotoxicity against human HUVEC; assay type: cell-based; conditions: HUVEC cells, read-out: ED50 (the source's name)
[17] = test system: Cryptococcus neoformans; assay: Antifungal activity against Cryptococcus neoformans assessed as 99.9 % growth inhibition after 18 hrs by zone-of-inhibition assay; assay type: functional
[18] = test system: Candida albicans; assay: Antifungal activity against Candida albicans after 18 hrs by zone-of-inhibition assay; assay type: functional, organism-based; conditions: for IC50: Candida albicans, 18 h
[19] = test system: Cryptococcus neoformans; assay: Antifungal activity against Cryptococcus neoformans after 18 hrs by zone-of-inhibition assay; assay type: functional, organism-based; conditions: for IC50: Cryptococcus neoformans, 18 h
[20] = test system: Mycobacterium avium; assay: Antimicrobial activity against Mycobacterium avium assessed as 99.9 % growth inhibition after 18 hrs by zone-of-inhibition assay; assay type: functional
[21] = test system: Mus musculus; assay: Toxicity in human KB cell xenografted mouse assessed as body weight loss at 5 mg/kg; assay type: organism-based; parameters: dose 5 mg/kg; conditions: in vivo
Outline: (§1)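 In vivo hollow fiber assay in mice, with KB, LNCaP or Lu1 cancer cells at intraperitoneal and subcutaneous sites. Doses ranged from 1.25 to 10 mg/kg, with six mice per dose group. Body weight and deaths were recorded alongside tumor-cell growth inhibition.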

[22] = test system: Mus musculus; assay: Toxicity in human LU1 cell xenografted mouse assessed as body weight loss at 5 mg/kg; assay type: organism-based; parameters: dose 5 mg/kg; conditions: in vivo; outline: as §1
[23] = test system: Mus musculus; assay: Toxicity in human LNCaP cell xenografted mouse assessed as body weight loss at 5 mg/kg; assay type: organism-based; parameters: dose 5 mg/kg; conditions: in vivo; outline: as §1
[24] = read-out: ED50 (the source's name)

SMILES | IC50 [1] | Activity [2] | Activity [3] | IC50 [4] | Activity [5] | EC50 [6] | IC50 [7] | Activity [8] | IC50 [9] | IC50 [10] | Activity [11] | IC50 [12] | EC50 [13, 24] | Activity [14] | EC50 [15] | CC50 [16] | Activity [17] | IC50 [18] | IC50 [19] | further results
COC1=CC(=O)c2c(O)cc(C)cc2C1=O | 50 µg/mL (≈ 229 µM) | >1000 µg/mL | 800 µg/mL | 100 µg/mL (≈ 458 µM) | 800 µg/mL | 3.4 µg/mL (≈ 15.6 µM) | 200 µg/mL (≈ 917 µM) | 400 µg/mL | 50 µg/mL (≈ 229 µM) | 50 µg/mL (≈ 229 µM) | 200 µg/mL | 50 µg/mL (≈ 229 µM) | 1.9 µg/mL (≈ 8.71 µM) | 800 µg/mL | 0.2 µg/mL (≈ 0.917 µM) | 2 µg/mL (≈ 9.17 µM) | 200 µg/mL | 100 µg/mL (≈ 458 µM) | 50 µg/mL (≈ 229 µM) | –
COC1=CC(=O)c2cc(C)cc(O)c2C1=O | > 1000 µg/mL | >1000 µg/mL | >1000 µg/mL | > 1000 µg/mL | >1000 µg/mL | 4.1 µg/mL (≈ 18.8 µM) | > 1000 µg/mL | >1000 µg/mL | 700 µg/mL (≈ 3210 µM) | 700 µg/mL (≈ 3210 µM) | >1000 µg/mL | > 1000 µg/mL | 2.4 µg/mL (≈ 11 µM) | >1000 µg/mL | 1.8 µg/mL (≈ 8.25 µM) | 5.5 µg/mL (≈ 25.2 µM) | >1000 µg/mL | > 1000 µg/mL | > 1000 µg/mL | –
COc1c(O)cc2ccc(=O)oc2c1OC | > 1000 µg/mL | >1000 µg/mL | >1000 µg/mL | > 1000 µg/mL | >1000 µg/mL | > 5 µg/mL | > 1000 µg/mL | >1000 µg/mL | > 1000 µg/mL | > 1000 µg/mL | >1000 µg/mL | > 1000 µg/mL | > 5 µg/mL | >1000 µg/mL | > 5 µg/mL | > 5 µg/mL | >1000 µg/mL | > 1000 µg/mL | > 1000 µg/mL | –
COC(=O)c1c(O)cc(C)cc1O | > 1000 µg/mL | >1000 µg/mL | >1000 µg/mL | > 1000 µg/mL | >1000 µg/mL | > 5 µg/mL | > 1000 µg/mL | >1000 µg/mL | > 1000 µg/mL | > 1000 µg/mL | >1000 µg/mL | > 1000 µg/mL | > 5 µg/mL | >1000 µg/mL | > 5 µg/mL | > 5 µg/mL | >1000 µg/mL | > 1000 µg/mL | > 1000 µg/mL | –
Cc1cc(O)c2c(c1)[C@@H](O)CCC2=O [4S-SHINANOLONE] | > 1000 µg/mL | >1000 µg/mL | >1000 µg/mL | > 1000 µg/mL | >1000 µg/mL | > 5 µg/mL | > 1000 µg/mL | >1000 µg/mL | > 1000 µg/mL | > 1000 µg/mL | >1000 µg/mL | > 1000 µg/mL | > 5 µg/mL | >1000 µg/mL | > 5 µg/mL | > 5 µg/mL | >1000 µg/mL | > 1000 µg/mL | > 1000 µg/mL | –
C=C(C)[C@@H]1CC[C@]2(CO)CC[C@]3(C)[C@H](CC[C@@H]4[C@@]5(C)CC[C@H](O)C(C)(C)[C@@H]5CC[C@]43C)[C@@H]12 [BETULIN] | – | – | – | – | – | > 5 µg/mL | – | – | – | – | – | – | > 5 µg/mL | – | > 5 µg/mL | > 5 µg/mL | – | – | – | –
CC[C@@]1(O)C(=O)OCc2c1cc1n(c2=O)Cc2cc3ccccc3nc2-1 [CAMPTOTHECIN] | – | – | – | – | – | – | – | – | – | – | – | – | – | – | – | – | – | – | – | EC50 ([13]; read-out: EC50): 0.01 µg/mL (≈ 0.0287 µM)
CC1=CC(=O)c2c(ccc(C3=C(C)C(=O)c4cccc(O)c4C3=O)c2O)C1=O [CHITRANONE] | 6 µg/mL (≈ 16 µM) | >1000 µg/mL | >1000 µg/mL | 6 µg/mL (≈ 16 µM) | >1000 µg/mL | 2.2 µg/mL (≈ 5.88 µM) | 90 µg/mL (≈ 240 µM) | >1000 µg/mL | 5 µg/mL (≈ 13.4 µM) | 10 µg/mL (≈ 26.7 µM) | 10 µg/mL | 3 µg/mL (≈ 8.01 µM) | 0.3 µg/mL (≈ 0.801 µM) | 20 µg/mL | 1.1 µg/mL (≈ 2.94 µM) | 2.1 µg/mL (≈ 5.61 µM) | 10 µg/mL | 10 µg/mL (≈ 26.7 µM) | 3 µg/mL (≈ 8.01 µM) | Activity [20]: 90 µg/mL
C=C(C)[C@@H]1CC[C@]2(C)CC[C@]3(C)[C@H](CC[C@@H]4[C@@]5(C)CC[C@H](O)C(C)(C)[C@@H]5CC[C@]43C)[C@@H]12 [LUPEOL] | > 1000 µg/mL | >1000 µg/mL | >1000 µg/mL | > 1000 µg/mL | >1000 µg/mL | > 5 µg/mL | > 1000 µg/mL | >1000 µg/mL | > 1000 µg/mL | > 1000 µg/mL | >1000 µg/mL | > 1000 µg/mL | > 5 µg/mL | >1000 µg/mL | > 5 µg/mL | > 5 µg/mL | >1000 µg/mL | > 1000 µg/mL | > 1000 µg/mL | –
COc1cc2c[n+](C)c3c4cc5c(cc4ccc3c2cc1OC)OCO5.[Cl-] [NITIDINE CHLORIDE] | 1000 µg/mL | >5000 µg/mL | 200 µg/mL | 3000 µg/mL | 5000 µg/mL | – | 300 µg/mL | 5000 µg/mL | 3000 µg/mL | 200 µg/mL | 3000 µg/mL | 300 µg/mL | – | >5000 µg/mL | – | – | 300 µg/mL | – | – | Activity [18]: 20 µg/mL; Activity [19]: 80 µg/mL
CC1=CC(=O)c2c(O)cccc2C1=O [PLUMBAGIN] | 300 µg/mL (≈ 1590 µM) | 400 µg/mL | >1000 µg/mL | 20 µg/mL (≈ 106 µM) | 600 µg/mL | 0.4 µg/mL (≈ 2.13 µM) | 100 µg/mL (≈ 531 µM) | 600 µg/mL | 600 µg/mL (≈ 3190 µM) | 80 µg/mL (≈ 425 µM) | 40 µg/mL | 10 µg/mL (≈ 53.1 µM) | 0.3 µg/mL (≈ 1.59 µM) | >1000 µg/mL | 0.3 µg/mL (≈ 1.59 µM) | 0.4 µg/mL (≈ 2.13 µM) | 40 µg/mL | 9 µg/mL (≈ 47.8 µM) | 20 µg/mL (≈ 106 µM) | Activity [21]: Toxic; Activity [20]: >1000 µg/mL; Activity [22]: Toxic; Activity [23]: Toxic
Cc1cc(O)c2c(c1)C(=O)C=CC2=O [RAMENTACEONE] | 40 µg/mL (≈ 213 µM) | 300 µg/mL | 20 µg/mL | 5 µg/mL (≈ 26.6 µM) | 1000 µg/mL | 3.7 µg/mL (≈ 19.7 µM) | 200 µg/mL (≈ 1060 µM) | >1000 µg/mL | 5 µg/mL (≈ 26.6 µM) | 20 µg/mL (≈ 106 µM) | 1 µg/mL | 0.3 µg/mL (≈ 1.59 µM) | 4.1 µg/mL (≈ 21.8 µM) | 600 µg/mL | 13.2 µg/mL (≈ 70.1 µM) | 5.7 µg/mL (≈ 30.3 µM) | 1 µg/mL | 0.3 µg/mL (≈ 1.59 µM) | 0.3 µg/mL (≈ 1.59 µM) | –
COc1cc2ccc(=O)oc2cc1O [SCOPOLETIN] | > 1000 µg/mL | >1000 µg/mL | >1000 µg/mL | > 1000 µg/mL | >1000 µg/mL | > 5 µg/mL | > 1000 µg/mL | >1000 µg/mL | > 1000 µg/mL | > 1000 µg/mL | >1000 µg/mL | > 1000 µg/mL | > 5 µg/mL | >1000 µg/mL | > 5 µg/mL | > 5 µg/mL | >1000 µg/mL | > 1000 µg/mL | > 1000 µg/mL | –
CC12C(=O)c3cccc(O)c3C(=O)C1CC1=C2C(=O)c2c(O)cccc2C1=O (centres undefined) [ZEYLANONE] | 50 µg/mL (≈ 134 µM) | >800 µg/mL | 3 µg/mL | 30 µg/mL (≈ 80.1 µM) | >800 µg/mL | 3.3 µg/mL (≈ 8.82 µM) | 6 µg/mL (≈ 16 µM) | >800 µg/mL | 200 µg/mL (≈ 534 µM) | 50 µg/mL (≈ 134 µM) | 500 µg/mL | 10 µg/mL (≈ 26.7 µM) | 2.1 µg/mL (≈ 5.61 µM) | 400 µg/mL | 14.5 µg/mL (≈ 38.7 µM) | 3.3 µg/mL (≈ 8.82 µM) | 100 µg/mL | 3 µg/mL (≈ 8.01 µM) | 10 µg/mL (≈ 26.7 µM) | –
